Experimental findings from ChEMBL document CHEMBL3603771, “Synthesis, biological evaluation and docking study of maleimide derivatives bearing benzenesulfonamide as selective COX-2 inhibitors and anti-inflammatory agents” (Bioorg Med Chem, 2015) are described below.

For data set [1], the target named is T1, Prostaglandin G/H synthase 1 (Ovis aries) (UniProt P05979).
T1 sequence (whole entry): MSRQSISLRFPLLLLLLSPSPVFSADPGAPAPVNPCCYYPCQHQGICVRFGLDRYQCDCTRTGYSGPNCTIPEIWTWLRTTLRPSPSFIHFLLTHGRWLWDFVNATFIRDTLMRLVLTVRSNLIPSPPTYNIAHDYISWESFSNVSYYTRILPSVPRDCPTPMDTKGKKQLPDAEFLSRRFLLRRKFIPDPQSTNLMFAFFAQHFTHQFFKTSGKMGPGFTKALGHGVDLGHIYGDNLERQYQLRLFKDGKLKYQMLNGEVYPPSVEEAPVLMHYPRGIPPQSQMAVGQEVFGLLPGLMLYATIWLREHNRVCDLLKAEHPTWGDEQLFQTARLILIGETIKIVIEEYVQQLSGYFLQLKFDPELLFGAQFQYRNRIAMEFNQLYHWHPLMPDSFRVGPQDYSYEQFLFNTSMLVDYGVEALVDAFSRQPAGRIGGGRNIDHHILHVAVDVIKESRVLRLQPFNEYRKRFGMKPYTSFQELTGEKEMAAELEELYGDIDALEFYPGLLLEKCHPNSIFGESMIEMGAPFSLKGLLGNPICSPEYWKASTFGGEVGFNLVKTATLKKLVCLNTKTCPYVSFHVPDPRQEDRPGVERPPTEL
The data set can be described thus: Inhibition of ovine COX1 using arachidonic acid as substrate at 1 uM preincubated for 5 mins measured after 2 mins by colorimetric analysis. A digest of the protocol: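 Ovine COX-1 or human recombinant COX-2 in 0.1 M Tris-HCl pH 8 with heme, preincubated with compound (DMSO stock) 5 min at 25°C. TMPD and arachidonic acid then added, 2 min at 25°C. Peroxidase activity read as oxidized TMPD at 590 nm. Selectivity index taken as COX-2/COX-1.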

A short description of data set [2]: Selectivity index, ratio of inhibition of human recombinant COX2 to inhibition of ovine COX1. A digest of the protocol: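 Ovine COX-1 or human recombinant COX-2 in 0.1 M Tris-HCl pH 8 with heme, preincubated with compound (DMSO stock) 5 min at 25°C. TMPD and arachidonic acid then added, 2 min at 25°C. Peroxidase activity read as oxidized TMPD at 590 nm. Compounds tested at 1 μM; % inhibition is the mean of two determinations. Selectivity index taken as COX-2/COX-1.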

Data set [3] concerns the target T2, Prostaglandin G/H synthase 2 (Homo sapiens) (UniProt P35354).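 Also: recombinant enzyme with arachidonic acid substrate, compound preincubated 5 min, colorimetric read-out taken 2 min after reaction start.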
T2 sequence (whole entry): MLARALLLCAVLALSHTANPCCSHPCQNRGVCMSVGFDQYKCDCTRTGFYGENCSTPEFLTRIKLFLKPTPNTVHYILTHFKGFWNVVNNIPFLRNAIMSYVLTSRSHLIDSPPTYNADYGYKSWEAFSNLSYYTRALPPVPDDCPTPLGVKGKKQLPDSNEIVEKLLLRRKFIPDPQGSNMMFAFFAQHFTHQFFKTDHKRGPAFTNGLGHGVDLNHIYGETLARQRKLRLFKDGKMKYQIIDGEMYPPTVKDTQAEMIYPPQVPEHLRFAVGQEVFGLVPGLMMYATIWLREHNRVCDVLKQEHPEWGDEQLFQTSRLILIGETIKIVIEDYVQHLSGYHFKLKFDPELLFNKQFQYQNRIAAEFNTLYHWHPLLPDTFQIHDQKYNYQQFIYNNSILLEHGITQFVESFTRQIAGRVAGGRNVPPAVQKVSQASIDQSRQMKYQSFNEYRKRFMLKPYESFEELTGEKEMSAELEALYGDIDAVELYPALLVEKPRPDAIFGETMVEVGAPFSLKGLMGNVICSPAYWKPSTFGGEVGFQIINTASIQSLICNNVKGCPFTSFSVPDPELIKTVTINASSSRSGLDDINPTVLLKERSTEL
The settings on record: at 1 µM.

For data set [4], the system named is Rattus norvegicus. The data set can be described thus: Antiinflammatory activity in Wistar albino rat assessed as inhibition of carrageenan-induced hind paw edema at 20 mg/kg, po after 5 hrs by plethysmometer. The class given is functional. In outline: (§1)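 Adult male Wistar albino rats, 150-200 g, fasted 24 h, six per group. Compounds at 20 mg/kg suspended in 1% CMC in water (10 mL/kg) given orally; vehicle-only controls. Carrageenan in normal saline injected into the plantar surface of the right hind paw 30 min after dosing.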

Data set [5] deals with Rattus norvegicus. The data set can be described thus: Antiinflammatory activity in Wistar albino rat assessed as inhibition of carrageenan-induced hind paw edema at 20 mg/kg, po after 3 hrs by plethysmometer. It is filed as functional. A digest of the protocol: as §1
Data set [6] deals with Rattus norvegicus. The data set can be described thus: Antiinflammatory activity in Wistar albino rat assessed as inhibition of carrageenan-induced hind paw edema at 20 mg/kg, po after 1 hr by plethysmometer. It is filed as functional. In outline:
as §1

For data set [7], the system named is Rattus norvegicus. The data set can be described thus: Toxicity in Wistar albino rat assessed as ulcer index at 20 mg/kg, po qd for 3 days measured after 6 hrs of last dose. Particulars: in vivo. It is filed as organism-based. A digest of the protocol:
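Male albino rats, 150-200 g, fasted 12 h with water ad libitum. Dosed orally at 20 mg/kg/day once daily for 3 days; controls received 7% gum acacia vehicle. Killed by ether overdose 6 h after the last dose. Stomachs opened along the greater curvature and scored for ulcers. Ulcer index by the Robert method from % incidence/10, mean ulcer number per stomach and severity score.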

`Cc1ccccc1NC1=C(Cl)C(=O)N(c2ccc(S(N)(=O)=O)cc2)C1=O`: the inhibition in data set [1] came to 6.25%; in data set [3] it was 10.1%. The Selectivity Index in data set [2] came to 1.62.

Take `NS(=O)(=O)c1ccc(N2C(=O)C(Cl)=C(Nc3ccc(C(F)(F)F)cc3)C2=O)cc1`: the figures for the inhibition in data set [1] and in data set [3] were 4.01% and 27.2%, respectively. For the same molecule, the Selectivity Index in data set [2] amounted to 6.78.

`COc1cccc(NC2=C(Cl)C(=O)N(c3ccc(S(N)(=O)=O)cc3)C2=O)c1`: the inhibition in vivo at 20 mg/kg in the data set on Rattus norvegicus [4] was determined as 77.3%; with Rattus norvegicus [5], 71.5%; in the data set on Rattus norvegicus [6], 73%. Further, the inhibition in data set [1] amounted to 0.89%; in data set [3], 44.2%. In addition, in data set [2], the Selectivity Index was found to be 49.7.

As for `NS(=O)(=O)c1ccc(N2C(=O)C(Cl)=C(Nc3cccc(F)c3)C2=O)cc1`, the figures for the inhibition in vivo at 20 mg/kg in the data set with Rattus norvegicus [4], in the data set with Rattus norvegicus [5] and in the data set with Rattus norvegicus [6] were 82.6%, 81% and 79.8%, respectively. Further, the inhibition in data set [1] is 0.89%; in data set [3] it was 49.3%. Moreover, the Selectivity Index in data set [2] was found to be 55.4. Moreover, the UI in the data set with Rattus norvegicus [7] stood at 8.3.

On to `Cc1ccc(NC2=C(Cl)C(=O)N(c3ccc(S(N)(=O)=O)cc3)C2=O)c(C)c1`, for which the inhibition is 5.35% in data set [1] and 13.8% in data set [3]. For the same molecule, the Selectivity Index in data set [2] was 2.57.

For `NS(=O)(=O)c1ccc(N2C(=O)C(Cl)=C(Cl)C2=O)cc1`, the inhibition in data set [1] came to 12.1%; in data set [3], 7.37%. Also, the Selectivity Index in data set [2] amounted to 0.611.

Turning to `NS(=O)(=O)c1ccc(N2C(=O)C(Cl)=C(Nc3cccc(Cl)c3Cl)C2=O)cc1`, the inhibition in data set [1] was 4.01%; in data set [3], 27.2%. For the same molecule, the Selectivity Index in data set [2] worked out at 6.78.

Regarding `COc1ccccc1NC1=C(Cl)C(=O)N(c2ccc(S(N)(=O)=O)cc2)C1=O`, the inhibition in data set [1] was 7.14%; in data set [3] it was 15.7%. In data set [2], the Selectivity Index was determined as 2.19.

With `NS(=O)(=O)c1ccc(N2C(=O)C(Cl)=C(Nc3ccc(F)cc3)C2=O)cc1`, the inhibition came to 1.33% in data set [1] and 27.6% in data set [3]. In addition, the Selectivity Index in data set [2] worked out at 20.8.

On to `Cc1ccc(-c2cc(C(F)(F)F)nn2-c2ccc(S(N)(=O)=O)cc2)cc1` [CELECOXIB], for which the inhibition in vivo at 20 mg/kg is 100% in the data set with Rattus norvegicus [4], 100% with Rattus norvegicus [5] and 92.2% with Rattus norvegicus [6]. Further, the UI with Rattus norvegicus [7] was determined as 11.9.

Consider `NS(=O)(=O)c1ccc(N2C(=O)C(Cl)=C(Nc3ccccc3F)C2=O)cc1`, for which the inhibition in vivo at 20 mg/kg in the data set on Rattus norvegicus [4] is 74.9%; in the data set with Rattus norvegicus [5], 71%; in the data set on Rattus norvegicus [6] it was 69.2%. In addition, the values for the inhibition in data set [1] and in data set [3] were 0.89% and 39.6%, respectively. Further, the Selectivity Index in data set [2] is 44.5.

Regarding `NS(=O)(=O)c1ccc(N2C(=O)C(Cl)=C(Nc3ccccc3)C2=O)cc1`, the inhibition in vivo at 20 mg/kg in the data set on Rattus norvegicus [4] turned out to be 62.1%; in the data set on Rattus norvegicus [5] it was 56.8%; in the data set with Rattus norvegicus [6], 35.4%. The inhibition in data set [1] stood at 0.89%; in data set [3], 39.6%. Moreover, in data set [2], the Selectivity Index turned out to be 44.5.

In the case of `NS(=O)(=O)c1ccc(N2C(=O)C(Cl)=C(Nc3ccc([N+](=O)[O-])cc3)C2=O)cc1`, the inhibition in data set [1] came to 0.89%; in data set [3], 17.1%. For the same molecule, the Selectivity Index in data set [2] was found to be 19.1.

Regarding `NS(=O)(=O)c1ccc(N2C(=O)C(Cl)=C(Nc3ccc(Cl)cc3)C2=O)cc1`, the values for the inhibition in data set [1] and in data set [3] were 9.37% and 24.4%, respectively. Moreover, the Selectivity Index in data set [2] was determined as 2.6.

Turning to `NS(=O)(=O)c1ccc(N2C(=O)C(Cl)=C(Nc3ccc(Cl)c(Cl)c3)C2=O)cc1`, the inhibition in data set [1] is 8.03%; in data set [3] it was 30.4%. Moreover, in data set [2], the Selectivity Index worked out at 3.78.

As to `NS(=O)(=O)c1ccc(N2C(=O)C(Cl)=C(N3CCCCC3)C2=O)cc1`, the inhibition in data set [1] worked out at 0.44%; in data set [3], 6.45%. Further, in data set [2], the Selectivity Index turned out to be 14.7.

For `Cc1cc(C)cc(NC2=C(Cl)C(=O)N(c3ccc(S(N)(=O)=O)cc3)C2=O)c1`, the inhibition in data set [1] turned out to be 0.44%; in data set [3], 6.91%. Besides, the Selectivity Index in data set [2] worked out at 15.7.

As to `COc1ccc(NC2=C(Cl)C(=O)N(c3ccc(S(N)(=O)=O)cc3)C2=O)cc1`, the inhibition amounted to 0.89% in data set [1] and 10.6% in data set [3]. Also, the Selectivity Index in data set [2] stood at 11.9.

Take `NS(=O)(=O)c1ccc(N2C(=O)C(Cl)=C(Nc3cccc(Cl)c3)C2=O)cc1`: the inhibition in vivo at 20 mg/kg came out at 72.1% in the data set with Rattus norvegicus [4], 70.4% in the data set on Rattus norvegicus [5] and 69.1% in the data set on Rattus norvegicus [6]. Also, the inhibition in data set [1] came to 0.89%; in data set [3], 42.4%. Moreover, in data set [2], the Selectivity Index was determined as 47.6.

On to `Nc1ccccc1NC1=C(Cl)C(=O)N(c2ccc(S(N)(=O)=O)cc2)C1=O`, for which the inhibition in data set [1] amounted to 1.78%; in data set [3], 23%. Besides, in data set [2], the Selectivity Index is 12.9.
